Source: ChEMBL document CHEMBL3227925, “Structure-activity relationship in a new series of atropine analogues. 1. N,N'-Disubstituted 6,7-diazabicyclo[3.2.2]nonane derivatives” (J Med Chem, 1979)
pKd: −log10 of the molar value. Structures can show the parent of a compound that is named as a salt. Active and inactive are the calls of the source. The calls are words filed in the database; no cut-off is given here.

Tests used:
[1] = Antagonist activity at muscarinic acetylcholine receptor in guinea pig ileum assessed as inhibition of acetylcholine-induced contraction; type: tissue-based, Cavia porcellus
Method in brief: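 Ileum segments (~2 cm) from freshly killed guinea pigs in a 10-mL organ bath of Tyrode solution at 37 °C, air-bubbled. Isotonic contractions recorded. Acetylcholine dose-response curves run without and with antagonist. Affinity constants calculated from the dose ratio. Values are means of two to four separate experiments ± SD.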

[2] = Toxicity in ip dosed mouse; type: organism-based; conditions: in vivo
Method in brief: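 Preliminary LD50 determination in mice given the drugs intraperitoneally.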

Cavia porcellus [3] = species: Cavia porcellus; assay: Competitive antagonist activity at muscarinic acetylcholine receptor in guinea pig ileum assessed as inhibition of acetylcholine-induced contraction at 1X10'-8 M; type: tissue-based
Method in brief: (§1)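 Guinea pig ileum (~2 cm, freshly killed animals) in a 10-mL Tyrode bath at 37 °C, air-bubbled, isotonic lever recording. Acetylcholine dose-response curves recorded alone and with antagonist present at a single fixed concentration (1×10^-8 or 1.1×10^-8 M). The curves were compared for shift.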

[4] = Displacement of [3H]4-NMPB from muscarinic acetylcholine receptor in mouse brain; type: tissue-based
Cavia porcellus [5] = species: Cavia porcellus; assay: Competitive antagonist activity at muscarinic acetylcholine receptor in guinea pig ileum assessed as inhibition of acetylcholine-induced contraction at 1.1X10'-8 M; type: tissue-based; method in brief: as §1

Row | SMILES | pKd [1] | further results
1 | CN1[C@@H]2CC[C@@H](C[C@H](OC(=O)C(CO)c3ccccc3)C2)N1C (stereo not given in full) | 10.04 | –
2 | CN1[C@@H]2CC[C@@H](C[C@H](OC(=O)C(CO)c3ccccc3)C2)N1C (stereo in doubt; 1) | 8.77 | LD50 [2]: 150 mg/kg
3 | CN1[C@@H]2CC[C@@H](C[C@H](OC(=O)C(CO)c3ccccc3)C2)N1C (stereo in doubt; 2) [listing 1 of 2 here] | 10.18 | –
4 | CN1[C@@H]2CC[C@@H](C[C@H](OC(=O)C(CO)c3ccccc3)C2)N1C (stereo in doubt; 2) [listing 2 of 2 here] | – | inhibition (Cavia porcellus [3]): Active
5 | CN1[C@@H]2CC[C@@H](C[C@H](OC(=O)C(CO)c3ccccc3)C2)N1C (stereo in doubt; 4) | 6.77 | –
6 | CN1[C@@H]2CC[C@@H](C[C@H](OC(=O)C(CO)c3ccccc3)C2)N1C (stereo in doubt; 5) [listing 1 of 2 here] | 8.80 | pKd [4]: 8.68
7 | CN1[C@@H]2CC[C@@H](C[C@H](OC(=O)C(CO)c3ccccc3)C2)N1C (stereo in doubt; 5) [listing 2 of 2 here] | – | inhibition (Cavia porcellus [5]): Active
8 | CN1[C@@H]2CC[C@H]1C[C@@H](OC(=O)C(CO)c1ccccc1)C2 (stereo not given in full) [ATROPINE SULFATE] | 9.31 | –
